# Source: ChEMBL document CHEMBL4513216, “Probing the Open Global Health Chemical Diversity Library for Multistage-Active Starting Points for Next-Generation Antimalarials” (ACS Infect Dis, 2020)
# Assay: Toxicity liver stage against HepG2, at 10uM
# Format: cell-based
# Set-up: test concentration 10 uM, cell line HepG2-A16-CD81EGFP
# Conditions: human, HepG2-A16-CD81EGFP cells; read-out: INHIBITION
# In short: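 Uninfected HepG2-A16-CD81EGFP cells, 3 × 10^3 per well, 1536-well, plated on prespotted compound at 10 μM final, parasite-free screening media added to match infected plates; puromycin 10 μM positive, DMSO 0.5% negative; run in parallel with 48 h PbLuc assay at 37 °C, 5% CO2; viability by CellTiter-Glo luminescence, normalized to controls.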
row,Structure (SMILES),cytotoxicity at 10 µM [%]
1,OCCc1cc(CC2(NCc3ccncc3)COC2)no1,-3.56
2,CS(=O)(=O)c1ccc(-c2ccccc2C(=O)O)cc1,0.238
3,O=C(NCCc1ccccc1)NCC(O)c1cccs1 (centres undefined),-11.9
4,COCC(=O)Nc1cnc(N2CCCC2)nc1,-5.93
5,COc1cccc2sc(N(C)CC(=O)NCc3nc(C)no3)nc12,-1.53
6,O=S(=O)(c1ccccc1)N1C[C@@H]2CCN[C@@H]2C1,2.58
7,Cn1c2c(c(=O)n1C)CN(C(=O)c1ccco1)CCC2,10.5
8,FC1(F)CCN(c2ccccc2)CC12CCN(c1ncccn1)C2 (centres undefined),3.71
9,CCc1ncnc2c1CCN(c1ncc(F)cn1)CC2,7.86
10,Cc1ccc(N2CCc3sc(C(=O)NCCN4CCCC4)cc32)nn1,-2.19
11,O=C(NCc1ccccc1)N1CCC2(CC(=O)N(c3ccccc3)C2)C1 (centres undefined),2.61
12,O=C1CC[C@H]2[C@H](CCN2C(=O)c2ccc[nH]2)N1CCN1CCOCC1,3.3
13,NC(=O)CSc1nnc2n1N=CN(c1ccccc1F)C2,-3.78
14,COc1cccc(-c2nc(C)c(C(=O)N[C@@H](C)C(=O)O)s2)c1,6.51
15,CCCc1cc(=O)[nH]c2nnc(SCC(=O)NCc3ccc(C)cc3)n12,-15.7
16,O=C(NCC(Cc1cccc(F)c1)N1CCCC1=O)c1cnccn1 (centres undefined),-5.06
17,Cc1nnn2c1COCC(CNC(=O)c1ccc3[nH]ccc3c1)C2 (centres undefined),-10.7
18,COc1c(C(=O)NCC2CCCO2)nnn1Cc1ccccc1 (centres undefined),7.47
19,CCN1CCN(c2nc(C(C)C)nc3c(C)nn(CC)c23)CC1,-12.6
20,Nc1nc(N)c2c(n1)OC1(CCN(Cc3nccs3)C1)C2 (centres undefined),0.861
21,c1cnc(Nc2ccc(C3CCCCN3)cn2)cn1 (centres undefined),1.24
22,CCN1CCCC(NC(=O)CCn2c(C(F)F)cc3cccnc32)C1 (centres undefined),-0.212
23,Cc1nc(Nc2nnc(C)s2)cc(C2CCCN2C(C)C)n1 (centres undefined),-23.9
24,CC(=O)N1CCC(c2nc(C)cc(-c3ccccc3C(=O)O)n2)CC1,-28
25,NC(=O)CN(CC(N)=O)Cc1cccc(Oc2ccccc2)c1,-5.05
26,Cn1cc(NS(=O)(=O)CCOc2ccc(F)cc2)cn1,-0.77
27,Cc1cccc(C2CCCCCN2C(=O)c2cn(CC(N)=O)nn2)c1 (centres undefined),1.51

row,Structure (SMILES),cytotoxicity at 10 µM [%]
1,O=C(CCc1nnc(-c2ccccc2)o1)N1CCCC1c1ccc[nH]1 (centres undefined),-3.33
2,CNC(=O)c1cccc(CNC2CCCSc3ccccc32)c1 (centres undefined),-2.64
3,CC(=O)NCc1ccc(S(=O)(=O)NC(=O)c2ccc3c(c2)CCO3)s1,16.1
4,CC(O)CCN(C)S(=O)(=O)Cc1ccc(Cl)c(Cl)c1 (centres undefined),3.92
5,Cc1nccc(CNC(=O)NCCC(=O)N2CCCc3ccccc32)n1,-0.457
6,CCCC(C)N(C)Cc1nnc(-c2ccc(Br)s2)o1 (centres undefined),-1.16
7,CNS(=O)(=O)c1cccc(CNc2ccc(C#N)cn2)c1,-4.36
8,O=C1CCN(C(=O)C2(c3ccc(F)cc3)CCCCC2)CCN1,-7.4
9,CCS(=O)(=O)N1CCC(Nc2ccc(C#N)cc2F)CC1,5.65
10,Cc1noc(C)c1NS(=O)(=O)c1cc(C(=O)O)cc(Cl)c1Cl,6.14
11,CN(CCC#N)C(=O)CSc1cc(F)ccc1F,13.2
12,COc1ccc(NC(=O)c2ccoc2C)c(N2CCN(C(C)=O)CC2)n1,-9.09
13,N#Cc1ccnc(N2CCN(CC(O)c3ccccc3Cl)CC2)c1 (centres undefined),1.7
14,Cc1nnc(C(C)NCC2(c3ccc(F)cc3)CCCCC2)o1 (centres undefined),2.39
15,Cc1nc2n(n1)CC(NCc1ccnc(-c3ccccc3)n1)CC2 (centres undefined),-0.898
16,O=C(Cc1ccc2c(c1)OCO2)N1CCCN(c2nccs2)CC1,-11.9
17,O=C(NCc1ccccc1F)NC1CCCN(c2ncccn2)C1 (centres undefined),7.81
18,O=C(NCc1nnc2n1CCC2)NCC1(c2cccc(F)c2)CC1,-6.03
19,CCOC(=O)c1nc(CN2CCN(C(C)C(=O)NC3CC3)CC2)cs1 (centres undefined),-2.52
20,Cc1cc(NC(=O)CNc2cccc(C(=O)N3CCCC(O)C3)c2)no1 (centres undefined),-2.21
21,CC(NCC1CCN(CCO)CC1)c1cccnc1 (centres undefined),-5.6
22,O=C(NCCCO)Nc1cccc(C[S+]([O-])c2ccccc2)c1 (centres undefined),0.0964
23,CCS(=O)(=O)CC(=O)NC1(c2ccc(Cl)c(Cl)c2)CC1,-2.6
24,O=C(CNC(=O)c1cnc2ccccc2c1O)NCCCn1ccnc1,-5.28
25,c1cncc(-c2ccnn2CN2CCC3(CC2)OCCO3)c1,8.19
26,COCCNC(=O)c1ccc(C)c(-n2cccc2)c1,-3.06
27,CN(C)C(=O)NC1COC2(CCN(S(=O)(=O)c3ccccc3)CC2)C1 (centres undefined),-88.5
